# PHOSPHO1 inh: PubChem AID 1565; Phosphoethanolamine/phosphocholine phosphatase (Homo sapiens), Q8TCT1; recombinant PHOSPHO1, absorbance phosphatase assay; 1.1% of 290,000 active; inhibition, % at 13.3 µM; in the data active means inhibition above about 60%
# KCNK9 inh: KCNK9 potassium channel inhibitors, primary screen, HEK293 cells, thallium flux; B-score at 10 µM; FluxOR thallium flux fluorescence; stronger effect = lower value; 1.2% of 310,000 active;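 active means ratio B-score over 3 SD below the library mean, with starting fluorescence within 5 SD of its mean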;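 further: negative B-score means less thallium flux so channel inhibition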
# KCNQ1 act: potentiators or activators of KCNQ1 channel, primary screen, cell-based, thallium flux, high-throughput; 0.35% of 310,000 active; B-score at 10 µM; CHO-K1 KCNQ1, thallium flux FluxOR fluorescence; stronger effect = higher value; Potassium voltage-gated channel subfamily KQT member 1 (Homo sapiens), P51787;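 active means fluorescence ratio B-score, a plate-corrected score, at least three library SD, with initial intensity B-score within 5 SD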
# Target sequence (P51787 whole entry, looked up): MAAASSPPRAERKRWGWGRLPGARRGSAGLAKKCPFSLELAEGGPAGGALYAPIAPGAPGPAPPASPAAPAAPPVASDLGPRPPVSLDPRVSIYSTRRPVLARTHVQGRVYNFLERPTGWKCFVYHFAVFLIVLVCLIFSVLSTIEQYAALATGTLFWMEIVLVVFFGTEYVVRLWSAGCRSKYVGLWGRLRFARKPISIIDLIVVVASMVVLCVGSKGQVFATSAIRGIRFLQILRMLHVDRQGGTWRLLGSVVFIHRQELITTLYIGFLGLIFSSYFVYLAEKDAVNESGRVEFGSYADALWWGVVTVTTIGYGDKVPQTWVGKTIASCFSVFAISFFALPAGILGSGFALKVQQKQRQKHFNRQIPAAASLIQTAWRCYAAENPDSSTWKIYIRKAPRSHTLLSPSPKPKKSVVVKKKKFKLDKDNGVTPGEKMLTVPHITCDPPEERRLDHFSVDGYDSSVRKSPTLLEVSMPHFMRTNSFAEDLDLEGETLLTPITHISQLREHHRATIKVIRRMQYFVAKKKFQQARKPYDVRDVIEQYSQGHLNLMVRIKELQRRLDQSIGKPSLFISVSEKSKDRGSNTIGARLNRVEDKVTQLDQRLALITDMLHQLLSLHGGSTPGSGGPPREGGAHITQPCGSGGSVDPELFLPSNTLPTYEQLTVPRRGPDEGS
#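 assay system = CHO-K1 cells stably expressing KCNQ1 | medium = assay buffer, equal DMSO in all wells | timing = 37 °C overnight plating, 90-min dark dye load, 20-min compound pretreatment | measured by = kinetic FluxOR thallium fluorescence, 10-s 1-Hz baseline, 110-s post-stimulus read | measure = fluorescence change relative to baseline, converted to B score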
# KCNQ1 block: inhibitors of human KCNQ1 channel, primary screen, cell-based, thallium flux, high-throughput | Potassium voltage-gated channel subfamily KQT member 1 (Homo sapiens), P51787 | CHO-K1 KCNQ1, FluxOR thallium flux fluorescence; stronger effect = higher value | B-score at 10 µM | 1.3% of 310,000 active;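 active means compounds whose thallium flux B-score, printed positive for inhibition, exceeds three library SD while starting fluorescence stays within three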;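 further: channel opened by potassium depolarization with thallium stimulus after 20 min compound exposure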
# KCNK3 block: human KCNK3 channel inhibitors, primary screen, CHO cells, FluxOR thallium flux, B-score; AID 602410, 2012; B-score at 10 µM; 0.84% of 340,000 active; FluxOR fluorescence; stronger effect = lower value; Potassium channel subfamily K member 3 (Homo sapiens), O14649;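 active means B-score under library mean minus 4 SD, starting fluorescence ratio at most library mean plus 5 SD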;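 further: more negative B-score means stronger inhibition of thallium flux through KCNK3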
# hERG protect: hERG rescue from dofetilide block, primary screen, cell-based, CHO-hERG, FluxOR thallium flux, dofetilide IC70; Voltage-gated inwardly rectifying potassium channel KCNH2 (Homo sapiens), Q12809; dofetilide IC70 present; activation (rescue from dofetilide block), less the hit threshold, % at 10 µM; 0.51% of 310,000 active;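 active means activation above the mean of controls blocked by dofetilide plus 5 SD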;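 further: thallium influx through hERG after potassium depolarization seen as dye fluorescence rise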
# KCNQ1 block val: KCNQ1 potassium channel inhibitors, confirmation, cell-based, Tl flux, duplicate. 93% of 1,600 active. AID 588353, 2011. shares compounds with KCNQ1 block. KCNQ1 cell line, FluxOR thallium flux fluorescence. inhibition, % at 10 µM;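 active means primary screen active, with duplicate mean exceeding buffer control mean plus 3 SD of buffer wells, cut at about 28% in these data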;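 further: 0% = buffer control ratio and 100% = XE991 inhibitor control ratio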
# CHO KCNQ1 ctr: thallium flux effects in parental CHO cells, counter-screen for KCNQ1 inhibitor project, cell-based, Tl flux; shares compounds with KCNQ1 block; parental CHO-K1, FluxOR thallium flux fluorescence ratio; stronger effect = lower value; zero means no signal rise above baseline; fluorescence ratio (Tl flux) at 10 µM; 21% of 1,600 active;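 active means mean of duplicate thallium-flux fluorescence ratios in parental host cells more than 5 SD below the buffer control mean, cut at about 0.38 in these data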;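 further: ratio is peak minus minimum fluorescence divided by baseline fluorescence; actives read low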
# KCNQ1 ephys val: KCNQ1 channel inhibitors, confirmation, orthogonal assay, cell-based, automated electrophysiology. 20% of 490 active. AID 624120, 2012. calls only at 10 µM. KCNQ1-CHO cells, automated patch clamp current. shares compounds with KCNQ1 block;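 active means KCNQ1 current drop exceeding 3 SD of negative control wells, seen in both duplicate runs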;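 further: steady state current during a 2 s step from -80 to +40 mV; negative values mean current inhibition and positive values mean potentiation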
# KCNQ2 spec: KCNQ2 channel inhibition, selectivity assay for KCNQ1 inhibitor project, cell-based; shares compounds with KCNQ1 block; KCNQ2 cells, FluxOR thallium flux fluorescence; inhibition, % at 10 µM; 71% of 1,600 active;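 active means mean percent inhibition of the KCNQ2 thallium signal more than 5 SD above the buffer-only control wells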;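 further: KCNQ2 expressed in CHO cells; 0% = buffer control wells and 100% = XE-991 inhibitor control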
# KCNQ1-KCNE1 inh: KCNQ1/KCNE1 channel inhibition, selectivity assay for KCNQ1 inhibitor project, CHO-K1 cells, thallium flux, FluxOR; shares compounds with KCNQ1 block; FluxOR thallium flux fluorescence; inhibition, % at 10 µM; 77% of 1,600 active;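 active means mean percent inhibition of duplicate wells above the buffer-only control mean plus 3 SD of those controls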;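 further: 0% = buffer only wells and 100% = XE-991 inhibitor control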
# * = called active by the depositor; i = inactive; . = no result shown; + = active, no number. In the library only some 4% were active in any assay of this set; here they are far more common.
SMILES,PHOSPHO1 inh,KCNK9 inh,KCNQ1 act,KCNQ1 block,KCNK3 block,hERG protect,KCNQ1 block val,CHO KCNQ1 ctr,KCNQ2 spec,KCNQ1-KCNE1 inh,others
CCOC(=O)c1cc(C#N)c(Oc2ccc(F)cc2)nc1-c1ccccc1,42,i,i,9*,i,-11,70*,0.38*,76%*,104%*,
CCCCSc1nc(C)c(CC(=O)O)c(=O)[nH]1,14,i,i,10*,i,-5,62*,0.52,i,47%*,
Cc1c(Cl)cccc1NC(=O)COC(=O)CCc1nc2ccccc2n1-c1ccccc1,1,i,i,i,i,-2,.,.,.,.,
CCOc1ccc(-n2c(=S)sc3c(=O)[nH]c(SCC(=O)C(C)(C)C)nc32)cc1,-7,i,i,6*,i,-6,92*,0.47,i,60%*,KCNQ1 ephys val=+
CN1OC(c2ccccc2)=C(CO)C1c1ccccc1 (stereo unspecified),-5,i,i,i,i,-3,.,.,.,.,
Cc1nc(SCc2ccc(OCCC(C)C)cc2)n[nH]1,39,i,i,i,i,-25,.,.,.,.,
CCOc1ccc(-c2cc(C(=O)NCCCn3ccnc3)c3ccccc3n2)cc1,16,i,i,6*,i,-10,26*,0.43,86%*,43%*,
Clc1cccc(Cl)c1/C=C/c1nc2ccccc2[nH]1,21,i,i,14*,-8.8*,-19,121*,0.46,93%*,130%*,
Cc1ccc(C)c(S(=O)(=O)NCCCc2ccccc2)c1,24,i,i,7*,i,-8,98*,0.49,i,i,KCNQ1 ephys val=i
O=C(c1cccc(N2C(=O)C3C4C=CC(C4)C3C2=O)c1)N1CCCc2ccccc21 (stereo unspecified),20,i,i,10*,i,-4,0,0.48,i,46%*,
CCSc1nc2c(c(=O)[nH]c(=O)n2C)n1C/C=C(/C)Cl,-25,.,.,.,i,.,.,.,.,.,
COc1cc(/C=C2\NC(=O)NC2=O)cc(Br)c1OC,29,i,i,i,i,-2,.,.,.,.,
CCc1noc(C)c1C(=O)N1CCCSC1=Nc1ccccc1C(C)C,.,i,i,6*,i,-9,84*,0.39,106%*,104%*,
COc1ccc(C(=O)OCC(=O)NC2CC2)cc1OC,.,.,.,.,i,.,.,.,.,.,
NC(=O)C1CCN(C2=C(Cl)C(=O)c3ccccc3C2=O)CC1,-16,i,i,19*,i,-37,129*,0.29*,86%*,+,
Fc1ccc(CCNC(=S)Nc2ccc(F)c(Cl)c2)cc1,32,i,i,9*,i,-25,48*,0.58,i,i,
COc1cc(C2(c3ccc(O)c(OC)c3)C(=O)Nc3c(Br)cc(Br)cc32)ccc1O,.,i,i,i,i,-8,.,.,.,.,
CC1CCc2c(sc3nc(C(C)(C)C)nc(N4CCN(C(=O)CCl)CC4)c23)C1 (stereo unspecified),.,i,i,11*,i,-5,110*,0.41,128%*,156%*,KCNQ1 ephys val=i
O=C(c1ccc(Cl)c(S(=O)(=O)N2CCCCCC2)c1)N1CCCCC1,22,i,i,i,i,-9,.,.,.,.,
Cc1ccc(O)c(CNc2ccccn2)c1,9,i,i,i,i,-2,.,.,.,.,
Cc1ccc(C)c(N2CCN(C(=O)C3CCN(c4nc(C)cc(C)n4)CC3)CC2)c1,-30,i,i,i,i,-13,.,.,.,.,
CCN(CC)C(=O)c1ccc(COc2ccc(Cl)c(C)c2)o1,39,i,i,11*,i,-13,114*,0.44,130%*,109%*,KCNQ1 ephys val=i
COc1ccccc1-n1c(-c2ccccc2)n[nH]c1=S,-76,i,i,i,i,-12,.,.,.,.,
O=C1NC2(CCCCC2)C(=O)N1c1cccc(Cl)c1,1,i,i,i,i,-9,.,.,.,.,
S=c1[nH]cc(-c2ccc(Cl)cc2)n1Cc1ccccc1,-33,i,i,i,i,-7,.,.,.,.,
SMILES,PHOSPHO1 inh,KCNK9 inh,KCNQ1 act,KCNQ1 block,KCNK3 block,hERG protect,KCNQ1 block val,CHO KCNQ1 ctr,KCNQ2 spec,KCNQ1-KCNE1 inh,others
CC(=O)NC12CC3CC(C1)CC(C(=O)Nc1nc4ccc(F)cc4s1)(C3)C2,18,i,i,7*,i,-20,92*,0.49,65%*,85%*,KCNQ1 ephys val=+
O=C(Oc1cccc(-n2cnnn2)c1)c1ccccc1Cl,17,i,i,i,i,2,.,.,.,.,
CCCn1c(=O)n(C)c(=O)c2c(SCC(=O)NC34CC5CC(CC(C5)C3)C4)nc(CC(C)C)nc21,-21,i,i,8*,i,-19,136*,0.32*,88%*,148%*,
COc1cc(C2/C(=C(\O)c3ccc4c(c3)OCCO4)C(=O)C(=O)N2Cc2ccco2)cc(OC)c1OC (stereo unspecified),22,i,i,i,i,-9,.,.,.,.,
COc1ccc(OC)c(C(=O)CN2C(=O)C(=O)N(C3CCCC3)C2=O)c1,.,.,.,.,i,.,.,.,.,.,
COc1ccc(Cl)cc1NC(=O)C(OC)c1ccccc1 (stereo unspecified),4,i,i,i,i,-13,.,.,.,.,
COc1ccc(NC(=O)c2cc3c(CO)cnc(C)c3oc2=Nc2cccc(F)c2)c(OC)c1,42,i,i,i,i,-3,.,.,.,.,

# Compound activity deposited in PubChem BioAssay by several laboratories.
